Experimental data reported in ChEMBL document CHEMBL4819011, “Structure-based discovery of 1H-indole-2-carboxamide derivatives as potent ASK1 inhibitors for potential treatment of ulcerative colitis” (Eur J Med Chem, 2021).
Calls of active or inactive are those of the source. The calls are words filed in the database; no cut-off is given here.

Columns and labels:
[1] = Volume of distribution at steady state in Sprague-Dawley rat at 1 mg/kg, iv measured for 24 hrs by LC-MS/MS analysis; assay type: ADME, organism-based; settings: in vivo, read-out: Vdss
Summary of the method: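 Male SD rats, fasted 24 h, n = 3. Single iv dose of 1 mg/kg given as a solution in 10% DMAC + 10% (30% Solutol HS 15 in water) + 80% saline. Venous blood (about 150 µL) collected into heparin tubes at 0.083, 0.25, 0.5, 1, 2, 4, 8 and 24 h. Plasma protein-precipitated with ACN containing dexamethasone IS, analysed by LC-MS/MS. Parameters calculated in DAS 2.1.1; mean ± SD.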

Mus musculus [2] = assay: Anti-ulcerative colitis activity against DSS-induced ulcerative colitis ICR mouse model assessed as colon shortening at 25 mg/kg, po qd measured after 7 days (reference value: 26.7%); assay type: functional; settings: time 7 day
Summary of the method: (§1)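 Male ICR mice (18–22 g, 6–8 weeks) given 3% DSS (w/v) in drinking water for 7 days, water changed every two days. Dosed 25 mg/kg po once daily in CMC-Na aqueous vehicle during DSS exposure; vehicle-treated water and DSS groups served as controls, n = 6 per group. Body weight, stool consistency and rectal bleeding recorded daily. DAI is the mean of the weight-loss (0–4), stool (0–2) and blood (0–2) scores. Colon length measured at sacrifice. Mean ± SEM.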

Mus musculus [3] = assay: Anti-ulcerative colitis activity against DSS-induced ulcerative colitis ICR mouse model assessed as decrease of colonic tissue damage at 25 mg/kg, po qd measured after 7 days by H and E staining method; assay type: functional, organism-based; settings: time 7.0 day
Summary of the method: (§2)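 ICR mice given 3% DSS in drinking water for 7 days with 25 mg/kg po qd in CMC-Na vehicle. At sacrifice, colons fixed in 4% formaldehyde, paraffin-embedded, sectioned at 4 µm and stained with hematoxylin and eosin. Histopathology examined by light microscopy.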

Mus musculus [4] = assay: Anti-ulcerative colitis activity against DSS-induced ulcerative colitis ICR mouse model assessed as decrease of infiltration of inflammatory cells in colon at 25 mg/kg, po qd measured after 7 days by H and E staining method; assay type: functional, organism-based; settings: time 7.0 day; summary of the method: as §2
[5] = biological target: T1, Mitogen-activated protein kinase kinase kinase 5 (Mus musculus) (UniProt O35099); assay: In vivo inhibition of ASK1 in DSS-induced ulcerative colitis ICR mouse model assessed as downregulation of phosphorylation of ASK1 in colon at 25 mg/kg, po qd measured after 7 days by western blot assay; assay type: functional, organism-based; settings: time 7.0 day
T1 sequence (whole entry): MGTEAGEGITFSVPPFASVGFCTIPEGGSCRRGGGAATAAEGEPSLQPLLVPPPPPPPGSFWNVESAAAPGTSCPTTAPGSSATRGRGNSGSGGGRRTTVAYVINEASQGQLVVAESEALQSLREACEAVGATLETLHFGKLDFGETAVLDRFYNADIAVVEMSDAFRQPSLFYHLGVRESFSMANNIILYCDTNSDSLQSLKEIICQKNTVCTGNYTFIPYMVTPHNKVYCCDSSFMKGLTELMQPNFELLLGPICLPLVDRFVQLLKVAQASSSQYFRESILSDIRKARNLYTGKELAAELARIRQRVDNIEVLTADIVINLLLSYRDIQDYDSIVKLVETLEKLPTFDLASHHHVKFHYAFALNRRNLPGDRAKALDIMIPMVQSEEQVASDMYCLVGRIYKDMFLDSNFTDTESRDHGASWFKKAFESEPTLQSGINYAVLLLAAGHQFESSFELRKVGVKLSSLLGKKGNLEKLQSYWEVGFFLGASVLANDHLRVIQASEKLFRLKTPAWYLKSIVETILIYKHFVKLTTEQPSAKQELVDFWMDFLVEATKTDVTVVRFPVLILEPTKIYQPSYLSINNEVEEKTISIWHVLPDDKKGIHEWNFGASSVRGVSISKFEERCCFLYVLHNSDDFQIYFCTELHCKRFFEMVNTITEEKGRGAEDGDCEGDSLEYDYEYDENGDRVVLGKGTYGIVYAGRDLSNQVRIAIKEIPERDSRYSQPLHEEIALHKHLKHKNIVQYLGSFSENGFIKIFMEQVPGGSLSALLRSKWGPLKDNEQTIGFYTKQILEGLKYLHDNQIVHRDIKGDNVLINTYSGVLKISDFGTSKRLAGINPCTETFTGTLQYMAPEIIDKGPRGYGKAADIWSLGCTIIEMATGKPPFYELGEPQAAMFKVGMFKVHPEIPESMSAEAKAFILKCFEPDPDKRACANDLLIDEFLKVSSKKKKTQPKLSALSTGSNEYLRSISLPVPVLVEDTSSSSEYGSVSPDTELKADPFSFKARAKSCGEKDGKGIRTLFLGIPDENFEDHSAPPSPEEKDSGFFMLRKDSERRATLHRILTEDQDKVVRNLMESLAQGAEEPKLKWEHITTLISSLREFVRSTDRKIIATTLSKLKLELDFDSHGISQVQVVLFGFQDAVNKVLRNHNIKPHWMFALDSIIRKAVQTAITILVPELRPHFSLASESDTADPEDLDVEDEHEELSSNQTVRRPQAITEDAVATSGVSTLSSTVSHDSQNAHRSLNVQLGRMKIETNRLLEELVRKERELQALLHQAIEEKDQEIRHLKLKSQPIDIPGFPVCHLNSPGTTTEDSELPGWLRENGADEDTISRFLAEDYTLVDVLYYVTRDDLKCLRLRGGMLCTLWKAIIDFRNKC
Summary of the method: (§3)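 Colons from ICR mice given 7 days of DSS plus 25 mg/kg po qd. Tissue homogenised in ice-cold RIPA buffer and protein quantified by BCA. Proteins separated by SDS-PAGE, transferred to PVDF and blocked in 5% BSA. Probed overnight at 4 °C for total and phospho ASK1, MKK3/6, MKK4/7, p38 and JNK, with GAPDH as loading control. Detected with HRP anti-rabbit secondary and ECL. Phosphorylated protein normalised to its unphosphorylated form.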

[6] = biological target: T1, Mitogen-activated protein kinase kinase kinase 5 (Mus musculus); assay: In vivo inhibition of ASK1 in DSS-induced ulcerative colitis ICR mouse model assessed as downregulation of phosphorylation of MKK3/6 in colon at 25 mg/kg, po qd measured after 7 days by western blot assay; assay type: functional, organism-based; settings: time 7.0 day; summary of the method: as §3
[7] = biological target: T1, Mitogen-activated protein kinase kinase kinase 5 (Mus musculus); assay: In vivo inhibition of ASK1 in DSS-induced ulcerative colitis ICR mouse model assessed as downregulation of phosphorylation of MKK4/7 in colon at 25 mg/kg, po qd measured after 7 days by western blot assay; assay type: functional, organism-based; settings: time 7.0 day; summary of the method: as §3
Mus musculus [8] = assay: Anti-inflammatory activity against DSS-induced ulcerative colitis ICR mouse model assessed as decrease of IL-1 beta level in colon at 25 mg/kg, po qd measured after 7 days by ELISA; assay type: functional, organism-based; settings: time 7.0 day
Summary of the method: (§4)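 Colon tissue collected from ICR mice after 7 days of 3% DSS drinking water plus 25 mg/kg po qd dosing. Tissue homogenised and centrifuged; IL-1β, IL-6 and TNF-α in the supernatant measured with mouse ELISA kits.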

Mus musculus [9] = assay: Anti-inflammatory activity against DSS-induced ulcerative colitis ICR mouse model assessed as decrease of IL-6 level in colon at 25 mg/kg, po qd measured after 7 days by ELISA; assay type: functional, organism-based; settings: time 7.0 day; summary of the method: as §4
Mus musculus [10] = assay: Anti-inflammatory activity against DSS-induced ulcerative colitis ICR mouse model assessed as decrease of TNF-alpha level in colon at 25 mg/kg, po qd measured after 7 days by ELISA; assay type: functional, organism-based; settings: time 7.0 day; summary of the method: as §4
Mus musculus [11] = assay: Anti-ulcerative colitis activity against DSS-induced ulcerative colitis ICR mouse model assessed as recovery of body weight loss at 25 mg/kg, po qd measured after 7 days; assay type: functional, organism-based; settings: time 7.0 day; summary of the method: as §1
Mus musculus [12] = assay: Anti-ulcerative colitis activity against DSS-induced ulcerative colitis ICR mouse model assessed as disease activity index score at 25 mg/kg, po qd measured after 7 days (reference value: 2.83 units); assay type: functional; settings: time 7 day; summary of the method: as §1
[13] = biological target: T1, Mitogen-activated protein kinase kinase kinase 5 (Mus musculus); assay: In vivo inhibition of ASK1 in DSS-induced ulcerative colitis ICR mouse model assessed as downregulation of phosphorylation of p38 in colon at 25 mg/kg, po qd measured after 7 days by western blot assay; assay type: functional, organism-based; settings: time 7.0 day; summary of the method: as §3
[14] = biological target: T1, Mitogen-activated protein kinase kinase kinase 5 (Mus musculus); assay: In vivo inhibition of ASK1 in DSS-induced ulcerative colitis ICR mouse model assessed as downregulation of phosphorylation of JNK in colon at 25 mg/kg, po qd measured after 7 days by western blot assay; assay type: functional, organism-based; settings: time 7.0 day; summary of the method: as §3
[15] = Oral bioavailability in Sprague-Dawley rat at 5 mg/kg measured for 24 hrs by LC-MS/MS analysis; assay type: ADME, organism-based; settings: in vivo

Structure (SMILES): Cc1cc(F)c(C(=O)Nc2cccc(-c3nncn3C(C)C)n2)cc1-n1cnc(C2CC2)c1 [SELONSERTIB]
- Vd [1]: 0.55 L/kg
- Activity (Mus musculus [2]): 23.4%
- Activity (Mus musculus [3]): Active
- Activity (Mus musculus [4]): Active
- inhibition [5]: Active
- inhibition [6]: Active
- inhibition [7]: Active
- Activity (Mus musculus [8]): Active
- Activity (Mus musculus [9]): Active
- Activity (Mus musculus [10]): Active
- Activity (Mus musculus [11]): inactive
- DAI score decrease (Mus musculus [12]): 0.83
- inhibition [13]: Active
- inhibition [14]: Active
- bioavailability [15]: 75%
